In ChEMBL document CHEMBL1800054, “Thiazolides as novel antiviral agents. 1. Inhibition of hepatitis B virus replication” (J Med Chem, 2011):

Assays:
Hepatitis B virus [1] = assay: Antiviral activity against Hepatitis B virus infected in human HepG2(2.2.15) cells assessed as decrease in extracellular viral DNA measured 24 hrs after last dose; format: functional, organism-based; conditions: HepG2 2.2.15, 24 h
Summary of the method: (§1)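 Confluent 2.2.15 cells (HepG2 line chronically producing HBV) in 96-well culture; nine consecutive daily doses of compound. HBV DNA (extracellular virion or intracellular replication intermediates) quantified by blot hybridization 24 hr after the last dose. Cytotoxicity measured by neutral red uptake 24 hr after the last dose.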

Hepatitis B virus [2] = assay: Antiviral activity against Hepatitis B virus infected in human HepG2(2.2.15) cells assessed as decrease in intracellular viral DNA measured 24 hrs after last dose; format: functional, organism-based; conditions: HepG2 2.2.15, 24 h; summary of the method: as §1
[3] = Cytotoxicity against human HepG2(2.2.15) cells after 24 hrs by neutral red dye uptake assay; format: cell-based; conditions: for CC50 at 24 h: HepG2(2.2.15) cells; for CC50: hepg2 2.2.15, 24 h
Summary of the method: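 Confluent chronically HBV-producing 2.2.15 cultures given nine consecutive daily doses of compound; neutral red dye uptake read 24 hr after the last dose.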

[4] = Selectivity index, ratio CC50 for human HepG2(2.2.15) cells to EC90 for decrease in extracellular viral DNA in Hepatitis B virus infected human HepG2(2.2.15) cells; format: toxicity; conditions: read-out: Selectivity Index
Summary of the method: (§2)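 Ratio of CC50 to EC90 in confluent 2.2.15 cells treated with nine consecutive daily doses. Both read 24 hr after the last dose. CC50 = concentration halving neutral red uptake versus untreated cultures. EC values were run in triplicate.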

[5] = Selectivity index, ratio CC50 for human HepG2(2.2.15) cells to EC90 for decrease in intracellular viral DNA in Hepatitis B virus infected human HepG2(2.2.15) cells; format: toxicity, cell-based; conditions: read-out: Selectivity Index; summary of the method: as §2
Plasma [6] = assay: Metabolic stability in human plasma assessed as plasma esterase-induced compound deacetylation; format: ADME, cell-free
Plasma [7] = assay: Protein binding in human plasma; format: ADME, cell-free
Blood = assay: Metabolic stability in human blood after 1 hr; format: ADME, tissue-based
Summary of the method: (§3)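 Incubated 1 hour in human whole blood or plasma, then stability assessed.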

[8] = Inhibition of CYP450; format: ADME
Summary of the method: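 Screened for inhibition against a panel of 14 CYP isozymes.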

[9] = Protein binding in plasma; format: ADME, cell-free; conditions: read-out: PPB
[10] = Metabolic stability in human liver microsomes assessed as compound remaining after 60 mins; format: ADME, Microsome; conditions: read-out: Stability
Summary of the method: (§4)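 Incubated 60 minutes with human liver microsomes or S9 fraction; read-out is percent of parent compound remaining.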

Plasma [11] = assay: Metabolic stability in human plasma after 1 hr; format: ADME, cell-free; summary of the method: as §3
[12] = Metabolic stability in human liver S9 fraction assessed as compound remaining after 60 mins; format: ADME, subcellular; conditions: read-out: Stability; summary of the method: as §4

SMILES | EC50 (Hepatitis B virus [1]) [µM] | EC90 (Hepatitis B virus [1]) [µM] | EC50 (Hepatitis B virus [2]) [µM] | EC90 (Hepatitis B virus [2]) [µM] | CC50 at 24 h [3] [µM] | CC50 [3] [µM] | selectivity ratio [4] | selectivity ratio [5] | further results
CC(=O)Nc1cnc(NC(=O)c2ccccc2O)s1 | > 10 | > 10 | > 10 | > 10 | > 100 |  |  |  | 
COC(=O)c1cnc(NC(=O)c2ccccc2O)s1 | > 10 | > 10 |  |  |  | 15 |  |  | 
O=C(Nc1cc(C(F)(F)F)ccc1Cl)c1ccccc1O | 3.7 | 13 |  |  | > 100 |  |  |  | 
CC(=O)Oc1ccccc1C(=O)Nc1ccc(I)cc1 | 0.2 | 1.2 | 0.73 | 3.3 | > 100 |  | > 83 | > 30 | 
O=C(Nc1ncc(F)s1)c1ccccc1O | 3.1 | 12 |  |  |  | 51 | 4.3 |  | 
Cc1cccc(C(=O)Nc2nc(-c3ccccc3)cs2)c1O | 0.22 | 0.73 | 7.8 | 30 | > 100 |  | > 137 | 3.3 | 
CC(=O)Oc1ccccc1C(=O)Nc1cc(C(F)(F)F)cc(C(F)(F)F)c1 | 3.8 | 14 |  |  | > 100 |  | > 7.1 |  | 
Cc1cccc(C(=O)Nc2ncc(Br)s2)c1O | 3.5 | 9 | 7.6 | 22 | > 100 |  | > 11 | > 4.5 | 
O=C(Nc1ccc([N+](=O)[O-])cc1Cl)c1cc(Cl)ccc1O [NICLOSAMIDE] |  | > 10 |  |  | > 100 |  |  |  | 
CS(=O)(=O)c1cnc(NC(=O)c2ccccc2O)s1 | > 10 | > 10 | > 10 |  | > 100 |  |  |  | 
Cc1cccc(C(=O)Nc2ncc(Cl)s2)c1O | > 10 | > 10 | > 10 | > 10 |  | 100 |  |  | 
O=C(Nc1nc(-c2ccccc2)cs1)c1ccccc1O | 5.6 | 21 |  |  |  | 22 | 1 |  | 
CC(=O)Oc1ccccc1C(=O)Nc1ccc(Br)cc1 | 0.76 | 3 | 2.1 | 6.8 | > 100 |  | > 33 | > 15 | 
O=C(Nc1ccc([N+](=O)[O-])cc1)c1ccccc1O | > 10 | > 10 |  |  | > 100 |  |  |  | 
O=C(Nc1ncc(-c2ccc(Cl)cc2)s1)c1ccccc1O | > 10 | > 10 | > 10 | > 10 | > 100 |  |  |  | 
O=C(Nc1nc(-c2ccccc2)cs1)c1cccc(Cl)c1O | 0.15 | 0.6 |  |  | > 100 |  | > 166 |  | 
O=C(Nc1ncc(Br)s1)c1cccc(Cl)c1O | 0.32 | 2 | 0.59 | 3.9 |  | 30 | 15 | 7.7 | 

SMILES | EC50 (Hepatitis B virus [1]) [µM] | EC90 (Hepatitis B virus [1]) [µM] | EC50 (Hepatitis B virus [2]) [µM] | EC90 (Hepatitis B virus [2]) [µM] | CC50 at 24 h [3] [µM] | CC50 [3] [µM] | selectivity ratio [4] | selectivity ratio [5] | further results
O=C(Nc1ncc(Br)s1)c1cc(Cl)ccc1O | 0.21 | 1.1 | 3.5 | 11 |  | 45 | 41 | 4.1 | 
O=C(Nc1ccc(Cl)cc1)c1ccccc1O | > 10 | > 10 |  |  | > 100 |  |  |  | 
O=C(Nc1ncc(C(F)(F)F)s1)c1ccccc1O | 3.8 | 11 | 9.1 | 27 | > 100 |  | > 9.1 | > 3.7 | 
O=C(Nc1ncc(Cl)s1)c1ccccc1O | 0.33 | 0.89 | 1 | 2.9 |  | 38 | 43 | 13 | 
CCOC(=O)Oc1ccccc1C(=O)Nc1ncc([N+](=O)[O-])s1 | 0.21 | 0.69 | 0.54 | 1.8 |  | 9.9 | 13 | 5.5 | 
O=C(Nc1nccs1)c1ccccc1O | > 10 | > 10 |  |  |  | 16 |  |  | 
CC(=O)Oc1ccccc1C(=O)Nc1ncc([N+](=O)[O-])s1 [NITAZOXANIDE] | 0.12 |  | 0.59 |  | > 100 |  |  |  | t1/2 (Plasma [6]): 6 min; PPB (Plasma [7]): > 95%
O=C(Nc1ncc(Br)s1)c1ccccc1O | 1.2 | 4 | 2.9 | 8.7 | > 100 |  | > 25 | > 12 | 
CS(=O)(=O)c1csc(NC(=O)c2ccccc2O)n1 | > 10 | > 10 |  |  | > 100 |  |  |  | 
O=C(Nc1ncc(Br)s1)c1ccc(F)cc1O | 2.1 | 5.6 |  |  |  | 12 | 2.1 |  | 
Cc1ccc(O)c(C(=O)Nc2ncc(Cl)s2)c1 | 0.33 | 0.83 | 0.9 | 2 | 100 |  | > 120 | > 51 | Stability (Blood): Stable; inhibition (INH) [8]: Not Active; fraction unbound [9]: < 0.01; remaining at 1 h [10]: 16%; Stability (Plasma [11]): Stable; remaining at 1 h [12]: 6%
Cc1ccc(C(=O)Nc2ncc(Cl)s2)c(O)c1 | 1 | 3.3 | 2.7 | 6.3 | 100 |  | > 30 | > 16 | 
N#Cc1cnc(NC(=O)c2ccccc2O)s1 | 3.2 | 9.4 | 5.5 | 14 | > 100 |  | > 11 | > 7.1 | 
Cc1cc([N+](=O)[O-])c(Cl)cc1NC(=O)c1ccccc1O | 0.28 | 0.73 | 0.66 | 1.7 |  | 89 | 122 | 52 | 
CC(C)c1cnc(NC(=O)c2ccccc2O)s1 | > 10 | > 10 | > 10 | > 10 | > 100 |  |  |  | 
CC(=O)Oc1ccccc1C(=O)Nc1ccc(Cl)cc1 | 3.5 | 9.7 |  |  | > 100 |  | 11 |  | 
O=C(Nc1ncc([N+](=O)[O-])s1)c1ccccc1O [TIZOXANIDE] | 0.15 | 0.58 | 0.46 | 1.2 | > 100 |  | > 172 | > 83 | PPB (Plasma [7]): > 95%
